Assay results reported in ChEMBL document CHEMBL4196210, “Depsipeptides Featuring a Neutral P1 Are Potent Inhibitors of Kallikrein-Related Peptidase 6 with On-Target Cellular Activity” (J Med Chem, 2018).
The source made the active and inactive calls. The calls are words filed in the database; no cut-off is given here.

Columns and labels:
Trypsin [1] = target: T1, Trypsin (Homo sapiens, UniProt P07477+P07478+P35030); assay: Inhibition of trypsin (unknown origin) pre-incubated for 30 mins before N-Boc-FSR-AMC substrate addition and measured after 30 mins; format: protein assay
Kallikrein-4 [2] = target: T2, Kallikrein-4 (Homo sapiens, UniProt Q9Y5K2); assay: Inhibition of N-terminal FLAG-tagged and C-terminal His tagged pro-KLK4 (unknown origin) expressed in Escherichia coli in presence of thermolysin pre-incubated for 10 mins before Boc-FSR-AMC substrate addition and measured after 20 mins by fluorescence based assay
T2 sequence (Q9Y5K2 whole entry): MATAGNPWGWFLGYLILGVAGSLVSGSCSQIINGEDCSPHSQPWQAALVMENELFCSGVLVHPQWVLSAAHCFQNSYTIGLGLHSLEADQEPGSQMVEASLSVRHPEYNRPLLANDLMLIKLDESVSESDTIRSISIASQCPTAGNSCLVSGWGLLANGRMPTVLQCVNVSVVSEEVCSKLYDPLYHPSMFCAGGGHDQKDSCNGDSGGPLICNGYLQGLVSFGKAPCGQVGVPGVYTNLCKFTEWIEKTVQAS

Kallikrein-5 = target: T3, Kallikrein-5 (Homo sapiens, UniProt Q9Y337); assay: Inhibition of KLK5 (unknown origin) expressed in Pichia pastoris pre-incubated for 10 mins before Boc-ValProArg-AMC substrate addition and measured after 30 mins by fluorescence based assay
T3 sequence (Q9Y337 whole entry): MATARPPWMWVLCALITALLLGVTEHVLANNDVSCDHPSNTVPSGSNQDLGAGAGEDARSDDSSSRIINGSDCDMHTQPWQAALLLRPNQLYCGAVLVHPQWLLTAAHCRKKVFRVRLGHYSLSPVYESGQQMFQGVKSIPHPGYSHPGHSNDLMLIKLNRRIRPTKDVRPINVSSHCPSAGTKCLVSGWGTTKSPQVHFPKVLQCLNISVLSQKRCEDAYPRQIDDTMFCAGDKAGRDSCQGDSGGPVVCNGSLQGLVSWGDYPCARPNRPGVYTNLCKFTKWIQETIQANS

Kallikrein-7 [3] = target: T4, Kallikrein-7 (Homo sapiens, UniProt P49862); assay: Inhibition of KLK7 (unknown origin) expressed in Pichia pastoris pre-incubated for 10 mins before Leu-Leu-Val-Tyr-AMC substrate addition and measured after 30 mins by fluorescence based assay
Outline: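 KLK7 at 33 nM final in 100 mM phosphate, 0.01% Tween-20, pH 8.5, with inhibitor (1:3 dilutions) or 2% DMSO for 10 min at rt. Reaction started with Leu-Leu-Val-Tyr-AMC at 500 µM final. Fluorescence (ex 380/em 460) read every 60 s for 30 min. Triplicates.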
Target sequence in this assay (P49862 whole entry): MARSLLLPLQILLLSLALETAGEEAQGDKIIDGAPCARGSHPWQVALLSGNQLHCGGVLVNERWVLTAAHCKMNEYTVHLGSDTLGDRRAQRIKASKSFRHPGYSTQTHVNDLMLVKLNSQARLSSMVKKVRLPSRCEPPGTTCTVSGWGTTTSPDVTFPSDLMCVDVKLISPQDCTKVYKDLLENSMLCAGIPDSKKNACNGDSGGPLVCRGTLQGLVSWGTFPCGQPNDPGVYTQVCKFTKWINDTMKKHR

Kallikrein-8 = target: T5, Kallikrein-8 (Homo sapiens, UniProt O60259); assay: Inhibition of KLK8 (unknown origin) expressed in Pichia pastoris pre-incubated for 10 mins before Boc-ValProArg-AMC substrate addition and measured after 30 mins by fluorescence based assay
T5 sequence (O60259 whole entry): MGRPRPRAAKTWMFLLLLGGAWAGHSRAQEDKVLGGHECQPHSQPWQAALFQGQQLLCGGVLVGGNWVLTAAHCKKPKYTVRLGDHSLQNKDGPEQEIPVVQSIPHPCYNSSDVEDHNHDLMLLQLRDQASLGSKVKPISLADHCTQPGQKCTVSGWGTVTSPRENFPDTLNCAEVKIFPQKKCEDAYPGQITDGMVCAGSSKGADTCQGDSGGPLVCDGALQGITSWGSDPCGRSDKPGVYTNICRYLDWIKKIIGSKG

Kallikrein-13 = target: T6, Kallikrein-13 (Homo sapiens, UniProt Q9UKR3); assay: Inhibition of KLK13 (unknown origin) expressed in Pichia pastoris pre-incubated for 10 mins before Boc-ValProArg-AMC substrate addition and measured after 30 mins by fluorescence based assay
T6 sequence (Q9UKR3 whole entry): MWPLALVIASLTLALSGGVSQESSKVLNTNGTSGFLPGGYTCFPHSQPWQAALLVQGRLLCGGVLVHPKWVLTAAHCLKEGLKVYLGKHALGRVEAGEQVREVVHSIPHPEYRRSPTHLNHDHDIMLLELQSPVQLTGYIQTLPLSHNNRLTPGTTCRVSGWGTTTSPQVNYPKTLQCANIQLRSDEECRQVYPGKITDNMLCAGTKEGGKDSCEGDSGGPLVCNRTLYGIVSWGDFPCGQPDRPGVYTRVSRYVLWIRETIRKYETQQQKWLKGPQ

Kallikrein-14 = target: T7, Kallikrein-14 (Homo sapiens, UniProt Q9P0G3); assay: Inhibition of KLK14 (unknown origin) expressed in Pichia pastoris pre-incubated for 10 mins before Boc-ValProArg-AMC substrate addition and measured after 30 mins by fluorescence based assay
T7 sequence (Q9P0G3 whole entry): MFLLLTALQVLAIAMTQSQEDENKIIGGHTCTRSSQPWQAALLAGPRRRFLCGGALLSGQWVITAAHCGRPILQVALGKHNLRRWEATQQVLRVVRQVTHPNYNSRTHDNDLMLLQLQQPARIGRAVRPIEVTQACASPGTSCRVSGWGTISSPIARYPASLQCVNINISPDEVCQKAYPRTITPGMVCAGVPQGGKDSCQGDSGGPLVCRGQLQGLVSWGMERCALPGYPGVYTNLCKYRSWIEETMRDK

[4] = Stability in DMEM supplemented with 10% (v/v) fetal bovine serum at 10 uM at 37 degC assessed as half life by HPLC-MS method; format: physicochemical; details: cattle, DMEM with 10% (v/v) fetal bovine serum
Outline: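 Compound at 10 µM (0.2% DMSO) in DMEM with 10% FBS, 2 mM L-glutamine and 1% penicillin/streptomycin, plus 10 µM triazole internal standard, held at 37 °C. Sampled hourly to 10 h, then at 24 h, by HPLC-MS in SIM mode for parent and hydrolysis product.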

[5] = target: Kallikrein-5 (Homo sapiens) (UniProt Q9Y337); assay: Binding affinity to KLK5 in human VCAP cells conditioned medium at 50 uM pre-incubated for 30 mins by activity-based probe based in-gel fluorescence assay; format: cell-based
[6] = target: T8, Prostate-specific antigen (Homo sapiens) (UniProt P07288); assay: Binding affinity to KLK3 in human LNCAP cells conditioned medium at 50 uM pre-incubated for 30 mins by activity-based probe based in-gel fluorescence assay; format: cell-based
T8 sequence (whole entry): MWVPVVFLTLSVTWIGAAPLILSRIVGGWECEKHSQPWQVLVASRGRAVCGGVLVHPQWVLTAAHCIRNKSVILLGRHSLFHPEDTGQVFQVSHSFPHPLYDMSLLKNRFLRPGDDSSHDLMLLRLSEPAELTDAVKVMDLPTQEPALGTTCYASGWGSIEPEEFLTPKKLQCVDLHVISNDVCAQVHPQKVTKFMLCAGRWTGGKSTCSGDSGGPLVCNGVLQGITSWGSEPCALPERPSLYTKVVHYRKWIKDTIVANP

Kallikrein-4 [7] = target: T2, Kallikrein-4; assay: Binding affinity to recombinant KLK4 (unknown origin) at 50 uM pre-incubated with conditioned medium for 30 mins by activity-based probe based in-gel fluorescence assay
Kallikrein-7 [8] = target: T4, Kallikrein-7; assay: Binding affinity to recombinant KLK7 (unknown origin) at 50 uM pre-incubated with conditioned medium for 30 mins by activity-based probe based in-gel fluorescence assay
Target sequence in this assay (P49862 30-253 limits assumed): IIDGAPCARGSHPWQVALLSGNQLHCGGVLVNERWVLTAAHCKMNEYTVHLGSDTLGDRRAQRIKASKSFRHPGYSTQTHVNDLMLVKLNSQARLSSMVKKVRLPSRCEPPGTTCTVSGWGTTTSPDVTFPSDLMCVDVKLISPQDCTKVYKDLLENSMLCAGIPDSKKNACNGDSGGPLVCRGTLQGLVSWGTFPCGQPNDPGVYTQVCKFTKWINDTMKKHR

Trypsin [9] = target: T1, Trypsin; assay: Binding affinity to recombinant trypsin (unknown origin) at 50 uM pre-incubated with conditioned medium for 30 mins by activity-based probe based in-gel fluorescence assay; format: protein assay
CAL-27 [10] = assay: Effect on cell proliferation of human CAL27 cells at 100 to 500 nM incubated for 48 hrs by BrdU incorporation assay; format: ADME, cell-based; details: cal-27, 48 h, 0.5 µM
Detroit 562 [11] = assay: Effect on cell proliferation of human Detroit 562 cells at 100 to 500 nM incubated for 48 hrs by BrdU incorporation assay; format: ADME, cell-based; details: detroit 562, 48 h, 0.5 µM
CAL-27 [12] = assay: Effect on EMT switch in human CAL27 cells at 100 to 500 nM incubated for 48 hrs; format: ADME, cell-based; details: cal-27, 48 h, 0.5 µM
Detroit 562 [13] = assay: Effect on EMT switch in human Detroit 562 cells at 100 to 500 nM incubated for 48 hrs; format: ADME, cell-based; details: detroit 562, 48 h, 0.5 µM

## Cc1nn(-c2ccccc2)c(C)c1NC(=O)COC(=O)Cc1c(C)[nH]c2ccccc12
Trypsin [1]
  IC50: 21 µM
Kallikrein-4 [2]
  IC50: > 200 µM
Kallikrein-5
  IC50: 1.1 µM
Kallikrein-7 [3]
  IC50: 73 µM
Kallikrein-8
  IC50: > 10 µM
Kallikrein-13
  IC50: > 10 µM
Kallikrein-14
  IC50: 10.3 µM
[4]
  half-life at 10 µM: 4.22 h
[5]
  Activity: inactive
[6]
  Activity: inactive
Kallikrein-4 [7]
  Activity: inactive
Kallikrein-7 [8]
  Activity: inactive
Trypsin [9]
  Activity: inactive
CAL-27 [10]
  Activity: Non-Toxic
Detroit 562 [11]
  Activity: Non-Toxic
CAL-27 [12]
  Activity: Non-Toxic
Detroit 562 [13]
  Activity: Non-Toxic
